Test results published in ChEMBL document CHEMBL4346690, “Structure-activity relationship studies of (E)-3,4-dihydroxystyryl alkyl sulfones as novel neuroprotective agents based on improved antioxidant, anti-inflammatory activities and BBB permeability” (Eur J Med Chem, 2019).
Active and inactive are the calls of the source. The rule behind the calls is not given here.

Experiments:
[1] = Cytotoxicity against […] BV2 cells assessed as cell viability at 100 uM after 24 hrs by MTT assay; assay type: cell-based; settings: read-out: Activity
How it was run: (§1)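 Cells kept in high-glucose DMEM with 10% FBS and 1% PS at 37 °C, 5% CO2. Plated 1 day, then compounds for 24 h; viability by MTT at 100 µM as ODtreated/ODcontrol × 100%, untreated = 100%. Mean ± SD, n = 3.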

[2] = Cytotoxicity against […] BV2 cells assessed as cell viability at 0.625 to 40 uM after 24 hrs by MTS assay; assay type: cell-based; settings: read-out: Activity
How it was run: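 Viability of BV2 cells read by MTS under the NO-assay conditions: 3 h compound (0.625–40 µM) pretreatment followed by LPS 100 ng mL−1 for 24 h.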

[3] = Anti-neuroinflammatory activity in […] BV2 cells assessed as reduction in LPS-induced NO production preincubated for 3 hrs followed by LPS stimulation for 24 hrs by Griess assay; assay type: functional, cell-based; settings: BV-2
How it was run: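 BV2 microglia seeded 3 × 10^5 cells mL−1 for 1 day; compounds in medium added for 3 h, then LPS (final 100 ng mL−1) for a further 24 h. Supernatant mixed with Griess reagent, absorbance at 540 nm. Inhibition % from NO release of LPS-only, unstimulated and compound+LPS wells; IC50 reported; mean ± SD, n = 3.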

[4] = Cytotoxicity against rat PC12 cells assessed as cell viability at 100 uM after 24 hrs by MTT assay; assay type: cell-based, PC-12; settings: read-out: Activity; how it was run: as §1
PC-12 [5] = experiment: Neuroprotection activity in rat PC12 cells assessed as reduction in 6-OHDA-induced cell damages at 10 uM preincubated for 3 hrs followed by H2O2 addition and measured after 24 hrs by MTT assay relative to control; assay type: functional, cell-based; settings: in the assay text read “6-OHDA addition” for “H2O2 addition”
How it was run: (§2)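 PC12 cells plated at 2 × 10^5 cells mL−1 for 1 day, pretreated 3 h with compounds at 2.5, 5 or 10 µM, then 6-OHDA (final 250 µM) added for 24 h. Viability by MTT, absorbance 570 nm; untreated cells = 100%; mean ± SD, n = 3.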

PC-12 [6] = experiment: Neuroprotection activity in rat PC12 cells assessed as reduction in H2O2-induced cell death preincubated for 3 hrs followed by H2O2 addition and measured after 3 hrs by MTS assay; assay type: functional, cell-based
How it was run: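 PC12 cells plated at 2 × 10^5 cells mL−1 for 1 day, pretreated 3 h with compounds, then H2O2 (final 400 µM) for 3 h. Viability by MTS at 490 nm relative to untreated cells (100%); single-concentration tests at 2.5, 5, 10 µM and IC50 values; mean ± SD, n = 3.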

PC-12 [7] = experiment: Neuroprotection activity in rat PC12 cells assessed as reduction in 6-OHDA-induced cell damages at 2.5 uM preincubated for 3 hrs followed by H2O2 addition and measured after 24 hrs by MTT assay relative to control; assay type: functional, cell-based; settings: in the assay text read “6-OHDA addition” for “H2O2 addition”; how it was run: as §2
[8] = Antioxidant activity assessed as DPPH radical scavenging activity after 1 hr by […]; assay type: functional
How it was run: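 DPPH (0.2 mM) in ethanol mixed with sample, kept 1 h at room temperature, absorbance read at 517 nm. Scavenging % = [1−(Ac−Ab)/A0]×100, where Ab is the sample in ethanol without DPPH and A0 is the ethanol+DPPH control. EC50 reported; vitamin C used as reference antioxidant; mean ± SD, n = 3.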

PC-12 [9] = experiment: Neuroprotection against H2O2-induced cell death in rat PC12 cells assessed as increase in cell viability at 5 uM preincubated for 3 hrs followed by H2O2 addition and measured after 3 hrs by MTS assay relative to CAPE; assay type: functional
How it was run: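 PC12 cells plated at 2 × 10^5 cells/mL for 1 day, pretreated with compound (2.5, 5, 10 µM) for 3 h, then H2O2 added (final 400 µM) for 3 h. Viability read by MTS at 490 nm, untreated cells = 100%. Mean ± SD, n = 3.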

Structure (SMILES) | IC50 [3] | EC50 [8] | viability at 24 h, 100 µM [1] | viability at 24 h, up to 40 µM [2] | viability at 24 h, 100 µM [4] | Activity (PC-12 [5]) | IC50 (PC-12 [6]) | Activity (PC-12 [7]) | Activity (PC-12 [9])
CCCCCCCCCS(=O)(=O)/C=C/c1ccc(O)c(O)c1 | 7.4 µM | 7.7 µM | 66.6% | > 90% | 70.6% | Active | 1930 nM | Active | 
CCCCCCCCCCCCS(=O)(=O)/C=C/c1ccc(O)c(O)c1 | 6.6 µM | 8.5 µM | 25.2% | > 90% | 28.2% | Active | 2270 nM | Active | 
O=S(=O)(/C=C/c1ccc(O)c(O)c1)CCCCCCCCCCCO | 13.3 µM | 22.6 µM | 50.4% | > 90% | 100% | Active | 24100 nM | Active | 
O=S(=O)(/C=C/c1ccc(O)c(O)c1)CC1CCC1 | 20.8 µM | 8.8 µM | 83.8% | > 90% | 80.2% | Active | 4810 nM |  | 
C=CCCCCCCCS(=O)(=O)/C=C/c1ccc(O)c(O)c1 | 8.3 µM | 6.9 µM | 71.9% | > 90% | 74.7% | Active | 1900 nM | Active | 30%
O=S(=O)(/C=C/c1ccc(O)c(O)c1)CCCC1CCCCC1 | 9.2 µM | 7.9 µM | 77.7% | > 90% | 91.3% | Active | 1000 nM | Active | 30%
CCCCCS(=O)(=O)/C=C/c1ccc(O)c(O)c1 | 3.3 µM | 8.1 µM | 70.1% | > 90% | 57.4% | Active | 1830 nM | Active | 30%
CCCCCCS(=O)(=O)/C=C/c1ccc(O)c(O)c1 | 3.8 µM | 7.3 µM | 56.2% | > 90% | 63.7% | Active | 1300 nM | Active | 30%
C=CCCCCCCS(=O)(=O)/C=C/c1ccc(O)c(O)c1 | 8.7 µM | 6.4 µM | 73.4% | > 90% | 66.9% | Active | 1350 nM | Active | 30%
O=C(/C=C/c1ccc(O)c(O)c1)OCCc1ccccc1 [CAFFEIC ACID PHENETHYL ESTER] | 6 µM | 14.6 µM | 69.3% | > 90% | 85.1% | Active | 2000 nM |  | 
C=CCCCCCS(=O)(=O)/C=C/c1ccc(O)c(O)c1 | 11.2 µM | 7.1 µM | 58.9% | > 90% | 67.5% | Active | 1620 nM | Active | 30%
O=S(=O)(/C=C/c1ccc(O)c(O)c1)CCCCCCCO | 14.3 µM | 5.9 µM | 72% | > 90% | 91.8% | Active | 9910 nM | Active | 
O=S(=O)(/C=C/c1ccc(O)c(O)c1)CC1CCCCC1 | 6.7 µM | 7.5 µM | 74.7% | > 90% | 87% | Active | 1850 nM | Active | 30%
O=S(=O)(/C=C/c1ccc(O)c(O)c1)CC1CCCO1 (centres undefined) | 54.6 µM | 10.5 µM | 93.9% | > 90% | 98% | inactive | 27100 nM |  | 
O=S(=O)(/C=C/c1ccc(O)c(O)c1)CCC1CCCCC1 | 11.3 µM | 9.8 µM | 62.6% | > 90% | 94.9% | Active | 2000 nM | Active | 

Second part, led by results:

IC50 [3] | EC50 [8] | Structure (SMILES) | viability at 24 h, 100 µM [1] | viability at 24 h, up to 40 µM [2] | viability at 24 h, 100 µM [4] | Activity (PC-12 [5]) | IC50 (PC-12 [6]) | Activity (PC-12 [7]) | Activity (PC-12 [9])
7.6 µM | 6.4 µM | CCCCCCCCS(=O)(=O)/C=C/c1ccc(O)c(O)c1 | 63.6% | > 90% | 73.6% | Active | 1450 nM | Active | 
12.2 µM | 6.7 µM | O=S(=O)(/C=C/c1ccc(O)c(O)c1)CCCCCCCCO | 49.5% | > 90% | 87.3% | Active | 7910 nM | Active | 
103 µM | 13.8 µM | O=S(=O)(/C=C/c1ccc(O)c(O)c1)CC1CCCN1 (centres undefined) | 76.4% | > 90% | 55.9% |  |  |  | 
6.9 µM | 11.4 µM | CCCCCCCCCCCS(=O)(=O)/C=C/c1ccc(O)c(O)c1 | 23.2% | > 90% | 52.1% | Active | 2340 nM | Active | 
2.5 µM | 6.8 µM | O=S(=O)(/C=C/c1ccc(O)c(O)c1)CCC1CCCC1 | 76.6% | > 90% | 77.7% | Active | 1960 nM | Active | 
33.5 µM | 10.5 µM | O=S(=O)(/C=C/c1ccc(O)c(O)c1)CC1CC1 | 87.8% | > 90% | 92.9% | inactive | 6610 nM |  | 
8.5 µM | 7.1 µM | CCCCCCCS(=O)(=O)/C=C/c1ccc(O)c(O)c1 | 52.5% | > 90% | 85.7% | Active | 1330 nM | Active | 
6.9 µM | 10.8 µM | O=S(=O)(/C=C/c1ccc(O)c(O)c1)CC1CCCCO1 (centres undefined) | 78.8% | > 90% | 88.3% | Active | 3340 nM |  | 
7.3 µM | 6.8 µM | CCCCCCCCCCS(=O)(=O)/C=C/c1ccc(O)c(O)c1 | 34.1% | > 90% | 59.7% | Active | 2210 nM | Active | 
7 µM | 7.1 µM | CC(C)(C)OC(=O)N1CCCC1CS(=O)(=O)/C=C/c1ccc(O)c(O)c1 (centres undefined) | 68.7% | > 90% | 52.5% | inactive | 7200 nM |  | 
11 µM | 7.5 µM | O=S(=O)(/C=C/c1ccc(O)c(O)c1)CCCCCCCCCO | 54.4% | > 90% | 95.2% | Active | 7910 nM | Active | 
15.8 µM | 9.4 µM | O=S(=O)(/C=C/c1ccc(O)c(O)c1)CC1CCCC1 | 72.7% | > 90% | 85.4% | Active | 2190 nM | Active | 
